We go through eleven compounds from ChEMBL document CHEMBL2434950 (Eur J Med Chem, 2013).

Data set [1] in a line: Cytotoxicity against african green monkey Vero cells by Alamar blue assay. It counts as cell-based. The settings on record: chlorocebus sabaeus, read-out: ED50 (the source's name).
Data set [2] deals with Toxoplasma gondii. Put plainly: Antiparasitic activity against Toxoplasma gondii tachyzoites by fluorescence assay. It counts as functional. The settings on record: read-out: ED50 (the source's name). The essentials: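 Red fluorescent protein-expressing tachyzoites were filtered (3 µm) and needle-passed, then seeded at 4×10^4/well onto confluent hTERT monolayers in DMEM-HG with 1% FBS, 2 mM glutamine and 1 mM pyruvate, at 37 °C. Drugs were serially diluted in the same medium. Plates were read daily from the bottom (ex 544/em 590 nm). EC50 came from the fit I = Imax·C/(EC50 + C), Imax 100%. Three experiments, each in triplicate.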

Data set [3] concerns Trypanosoma cruzi. Put plainly: Antiparasitic activity against Trypanosoma cruzi amastigotes after 3 days by fluorescence assay. The settings on record: 72 h, read-out: ED50 (the source's name). Format: functional. The method in brief: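 Gamma-irradiated (2000 Rads) Vero cells, 3.4×10^4/well in RPMI with 10% FBS, were kept overnight at 35 °C, 7% CO2. […] Serial dilutions were added at 5 concentrations up to 20 or 25 µM, each in quadruplicate, with a benznidazole control. Fluorescence was read at day 3, and IC50 was derived by non-linear regression.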

The subject of data set [4] is Trypanosoma cruzi. The data set is described as follows: Ratio of compound ED50 to WC-9 ED50 for Trypanosoma cruzi amastigotes after 3 days by fluorescence assay. Format: functional.
Data set [5] has as its system Toxoplasma gondii. Put plainly: Antiparasitic activity against Toxoplasma gondii tachyzoites at 10 uM by fluorescence assay. It counts as functional.
Data set [6] concerns Trypanosoma cruzi. The data set is described as follows: Antiparasitic activity against Trypanosoma cruzi EP epimastigotes. It counts as functional.
The nature of data set [7]: Non-competitive inhibition of mitochondrial Trypanosoma cruzi SQS.
Data set [8] can be described thus: Non-competitive inhibition of glycosomal Trypanosoma cruzi SQS.

Molecules are shown by their SMILES. ≈ marks a conversion by molar mass, not a printed value.

Consider `O=[N+]([O-])c1cccc(Oc2ccc(OCCOC3CCCCO3)cc2)c1` (stereo not given), for which the CC50 in data set [1] was above 50 µM. For the same compound, the figures for the EC50 in data set [2] and in data set [3] were 3.28 µM and above 10 µM, respectively.

As to `N#CSCCOc1ccc(Oc2cccc([N+](=O)[O-])c2)cc1`, the Ratio ED50 in data set [4] worked out at 1.04. The CC50 in data set [1] was above 50 µM. The EC50 was 2.03 µM in data set [2] and 5.2 µM in data set [3].

On to `COc1ccc(Oc2ccc(OCCSC#N)cc2)cc1`, for which the CC50 in data set [1] is above 100 µM. In addition, the figures for the EC50 in data set [2] and in data set [3] were 3.81 µM and 6.1 µM, respectively.

In the case of `COc1cccc(Oc2ccc(OCCSC#N)cc2)c1`, the CC50 in data set [1] was above 50 µM. The EC50 in data set [2] was 6.7 µM; in data set [3], 4.5 µM.

Regarding `c1cncc(Oc2ccc(OCCOC3CCCCO3)cc2)c1` (stereo not given), the Activity in data set [5] was found to be 3.25%. The CC50 in data set [1] was above 50 µM. Besides, the EC50 in data set [3] was above 10 µM.

For the compound `N#CSCCOc1ccc(Oc2cccnc2)cc1`, the CC50 in data set [1] was above 50 µM. Besides, the EC50 is 7.5 µM in data set [2] and 7.4 µM in data set [3].

`N#CSCCOc1cccc(Oc2ccccc2)c1`: in data set [1], the CC50 was above 50 µM. Further, the results for the EC50 in data set [2] and in data set [3] were 3.95 µM and 11.2 µM, respectively.

With `COc1ccc(Oc2cccc(OCCSC#N)c2)cc1`, the CC50 in data set [1] was above 50 µM. For the same compound, the EC50 in data set [2] turned out to be 2.93 µM; in data set [3], 10.1 µM.

Usually MIC stands for the smallest concentration in the dilution series that meets the test's criterion for growth inhibition. By IC50 is commonly meant the midpoint of a concentration-inhibition curve. What is called Ki is a dissociation constant, usually derived from enzyme kinetics or from competition with a known ligand. Consider `N#CSCCOc1ccc(Oc2ccccc2)cc1`, for which inhibition of growth in data set [6] (MIC) required 1 µM (≈ 0.271 µg/mL). Also, the IC50 in data set [7] was 0.129 µM; in data set [8], 0.088 µM. The inhibition constant Ki in data set [7] was 0.129 µM; in data set [8] it was 0.088 µM. For the same compound, the CC50 in data set [1] was above 50 µM. The figures for the EC50 in data set [2] and in data set [3] were 4.8 µM and 5 µM, respectively.

`O=C1C(O)=C([C@H]2CC[C@H](c3ccc(Cl)cc3)CC2)C(=O)c2ccccc21` [ATOVAQUONE]: the EC50 in data set [2] stood at 0.032 µM.

With `O=C(Cn1ccnc1[N+](=O)[O-])NCc1ccccc1` [BENZNIDAZOLE], in data set [3], the EC50 was 1.75 µM.
